Laboratory results taken from ChEMBL document CHEMBL5705890, “Antitumor activity of an allosteric inhibitor of centromere-associated protein-E” (Proc Natl Acad Sci U S A, 2010).

Tests used:
[1] = Antitumor activity against human MV-522 cells in xenograft model assessed as tumor growth delay at 62.5 mg/kg relative to control; assay type: functional
A101D = test: Anticancer activity against human A101D cells assessed as cell doubling measured for 72 hrs by DAPI staining based analysis; assay type: functional
A549 = test: Antitumor activity against human A549 cells in xenograft model assessed as tumor growth delay at 125 mg/kg relative to control; assay type: functional
CAL-62 [2] = test: Anticancer activity against human CAL-62 cells assessed as cell doubling measured for 72 hrs by DAPI staining based analysis; assay type: functional
[3] = target: Centromere-associated protein E (Homo sapiens, UniProt Q02224, K184T); test: Binding affinity to human CENP-E K184T mutant assessed as inhibition constant
Chain of Centromere-associated protein E (Q02224 whole entry K184T): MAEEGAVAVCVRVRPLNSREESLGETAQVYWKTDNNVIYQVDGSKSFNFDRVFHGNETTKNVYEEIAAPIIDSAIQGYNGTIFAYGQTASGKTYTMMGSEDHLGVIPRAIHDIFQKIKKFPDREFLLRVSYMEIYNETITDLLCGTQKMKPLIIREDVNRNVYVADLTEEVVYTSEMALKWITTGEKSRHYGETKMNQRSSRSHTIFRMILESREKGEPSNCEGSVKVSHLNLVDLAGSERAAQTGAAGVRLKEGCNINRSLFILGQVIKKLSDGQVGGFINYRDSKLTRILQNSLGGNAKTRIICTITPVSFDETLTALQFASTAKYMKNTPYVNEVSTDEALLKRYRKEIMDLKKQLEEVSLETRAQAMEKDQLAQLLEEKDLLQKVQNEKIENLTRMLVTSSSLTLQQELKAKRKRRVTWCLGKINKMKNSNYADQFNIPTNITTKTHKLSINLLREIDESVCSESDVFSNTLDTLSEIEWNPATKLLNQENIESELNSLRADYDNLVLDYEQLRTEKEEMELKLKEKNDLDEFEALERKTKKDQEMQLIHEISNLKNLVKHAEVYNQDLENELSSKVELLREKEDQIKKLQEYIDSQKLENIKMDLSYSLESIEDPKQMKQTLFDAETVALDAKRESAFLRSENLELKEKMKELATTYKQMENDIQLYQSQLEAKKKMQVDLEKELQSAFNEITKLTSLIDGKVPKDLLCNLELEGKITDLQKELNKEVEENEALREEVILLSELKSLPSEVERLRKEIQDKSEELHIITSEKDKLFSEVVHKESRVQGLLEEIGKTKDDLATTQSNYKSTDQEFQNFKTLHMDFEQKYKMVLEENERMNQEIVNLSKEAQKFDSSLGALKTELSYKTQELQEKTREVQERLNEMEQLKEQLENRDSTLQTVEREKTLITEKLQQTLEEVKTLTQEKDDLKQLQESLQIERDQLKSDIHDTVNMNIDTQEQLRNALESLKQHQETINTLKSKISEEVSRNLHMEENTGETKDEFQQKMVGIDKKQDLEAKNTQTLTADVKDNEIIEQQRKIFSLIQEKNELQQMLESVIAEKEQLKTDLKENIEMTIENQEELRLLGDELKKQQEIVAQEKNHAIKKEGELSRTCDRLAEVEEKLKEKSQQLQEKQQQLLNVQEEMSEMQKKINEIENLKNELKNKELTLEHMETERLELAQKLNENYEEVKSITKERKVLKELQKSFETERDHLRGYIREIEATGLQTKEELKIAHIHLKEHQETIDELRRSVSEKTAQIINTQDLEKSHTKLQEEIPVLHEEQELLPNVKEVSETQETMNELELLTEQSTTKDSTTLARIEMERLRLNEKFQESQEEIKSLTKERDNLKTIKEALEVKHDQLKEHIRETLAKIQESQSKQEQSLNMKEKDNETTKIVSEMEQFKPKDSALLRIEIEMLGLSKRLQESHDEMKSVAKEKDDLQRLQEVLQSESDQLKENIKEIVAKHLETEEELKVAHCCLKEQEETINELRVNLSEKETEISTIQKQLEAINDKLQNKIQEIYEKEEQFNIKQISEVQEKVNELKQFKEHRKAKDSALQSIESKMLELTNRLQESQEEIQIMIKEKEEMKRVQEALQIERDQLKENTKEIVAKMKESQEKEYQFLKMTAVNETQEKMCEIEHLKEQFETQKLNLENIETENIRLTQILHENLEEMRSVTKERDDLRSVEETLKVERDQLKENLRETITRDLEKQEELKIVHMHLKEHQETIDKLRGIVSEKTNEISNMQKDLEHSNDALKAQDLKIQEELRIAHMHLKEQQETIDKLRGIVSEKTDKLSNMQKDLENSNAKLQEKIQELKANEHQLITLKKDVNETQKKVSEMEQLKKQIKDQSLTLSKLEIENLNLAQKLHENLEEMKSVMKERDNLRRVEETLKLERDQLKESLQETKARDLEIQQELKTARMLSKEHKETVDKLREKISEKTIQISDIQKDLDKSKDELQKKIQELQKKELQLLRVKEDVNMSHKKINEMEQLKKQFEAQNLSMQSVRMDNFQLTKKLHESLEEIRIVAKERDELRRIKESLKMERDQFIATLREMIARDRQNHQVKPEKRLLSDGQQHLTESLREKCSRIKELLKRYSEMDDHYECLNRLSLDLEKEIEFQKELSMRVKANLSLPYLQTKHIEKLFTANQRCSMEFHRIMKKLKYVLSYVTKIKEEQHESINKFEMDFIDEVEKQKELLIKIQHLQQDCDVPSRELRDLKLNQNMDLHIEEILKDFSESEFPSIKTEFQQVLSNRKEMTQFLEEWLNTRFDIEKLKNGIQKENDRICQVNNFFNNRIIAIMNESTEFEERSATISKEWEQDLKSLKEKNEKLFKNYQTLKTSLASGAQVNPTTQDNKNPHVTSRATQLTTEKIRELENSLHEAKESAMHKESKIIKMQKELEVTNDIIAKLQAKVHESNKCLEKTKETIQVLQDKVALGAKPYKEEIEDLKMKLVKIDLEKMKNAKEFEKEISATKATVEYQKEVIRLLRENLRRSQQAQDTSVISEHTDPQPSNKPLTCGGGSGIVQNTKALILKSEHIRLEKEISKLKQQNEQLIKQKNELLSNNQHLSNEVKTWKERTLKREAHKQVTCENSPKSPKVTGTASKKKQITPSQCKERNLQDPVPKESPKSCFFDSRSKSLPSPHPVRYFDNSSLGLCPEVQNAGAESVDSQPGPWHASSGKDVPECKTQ

HT-29 [4] = test: Antitumor activity against human HT-29 cells in xenograft model assessed as tumor growth delay at 62.5 mg/kg relative to control; assay type: functional
HT-3 = test: Anticancer activity against human HT-3 cells assessed as cell doubling measured for 72 hrs by DAPI staining based analysis; assay type: functional
MX1 = test: Antitumor activity against human MX1 cells in xenograft model assessed as tumor growth delay at 125 mg/kg relative to control; assay type: functional
[5] = Anticancer activity against human RDES cells assessed as cell growth inhibition measured after 72 hrs by DAPI staining based analysis; assay type: functional; conditions: RD-ES
HepG2 = test: Anticancer activity against human HepG2 cells assessed as cell doubling measured for 72 hrs by DAPI staining based analysis; assay type: functional
RPMI-8226 = test: Anticancer activity against human RPMI-8226 cells assessed as cell growth inhibition measured after 72 hrs by DAPI staining based analysis; assay type: functional
[6] = Antitumor activity against human MV-522 cells in xenograft model assessed as difference between median time to endpoint time of treated versus control group at 62.5 mg/kg; assay type: functional
YAPC = test: Anticancer activity against human YAPC cells assessed as cell growth inhibition measured after 72 hrs by DAPI staining based analysis; assay type: functional
647-V = test: Anticancer activity against human 647-V cells assessed as cell growth inhibition measured after 72 hrs by DAPI staining based analysis; assay type: functional
Summary of the method: (§1)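 Cells were seeded and, after 24 h, DNA content was read as T0. Cells were then exposed to varying drug concentrations for a further 72 h (T72). Fixed cells were DAPI-stained and DNA content measured by automated imaging. T72 values were normalized to T0. GI50 is the concentration giving 50% growth inhibition between T0 and Ymax, obtained by curve fitting.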

[7] = Anticancer activity against human COLO-704 cells assessed as cell doubling measured for 72 hrs by DAPI staining based analysis; assay type: functional
SW-403 = test: Anticancer activity against human SW403 cells assessed as cell doubling measured for 72 hrs by DAPI staining based analysis; assay type: functional
NCI-H1299 = test: Antitumor activity against human NCI-H1299 cells in xenograft model assessed as difference between median time to endpoint time of treated versus control group at 125 mg/kg; assay type: functional
RXF 393 = test: Anticancer activity against human RXF 393 cells assessed as cell doubling measured for 72 hrs by DAPI staining based analysis; assay type: functional
DB = test: Anticancer activity against human DB cells assessed as cell doubling measured for 72 hrs by DAPI staining based analysis; assay type: functional
HOP-62 = test: Anticancer activity against human HOP-62 cells assessed as cell doubling measured for 72 hrs by DAPI staining based analysis; assay type: functional
IGROV-1 = test: Anticancer activity against human IGROV-1 cells assessed as cell doubling measured for 72 hrs by DAPI staining based analysis; assay type: functional
LNCaP = test: Anticancer activity against human LNCaP cells assessed as cell doubling measured for 72 hrs by DAPI staining based analysis; assay type: functional
HCT-116 = test: Anticancer activity against human HCT-116 cells assessed as cell doubling measured for 72 hrs by DAPI staining based analysis; assay type: functional
HT-29 [8] = test: Anticancer activity against human HT-29 cells assessed as cell doubling measured for 72 hrs by DAPI staining based analysis; assay type: functional
SW48 [9] = test: Anticancer activity against human SW48 cells assessed as cell growth inhibition measured after 72 hrs by DAPI staining based analysis; assay type: functional
[10] = Antitumor activity against human MV-522 cells in xenograft model assessed as difference between median time to endpoint time of treated versus control group at 125 mg/kg; assay type: functional
A-375 [11] = test: Anticancer activity against human A-375 cells assessed as cell doubling measured for 72 hrs by DAPI staining based analysis; assay type: functional
SCC-15 = test: Anticancer activity against human SCC-15 cells assessed as cell growth inhibition measured after 72 hrs by DAPI staining based analysis; assay type: functional
HT-1080 = test: Anticancer activity against human HT-1080 cells assessed as cell growth inhibition measured after 72 hrs by DAPI staining based analysis; assay type: functional
G-402 = test: Anticancer activity against human G-402 cells assessed as cell doubling measured for 72 hrs by DAPI staining based analysis; assay type: functional
SW48 [12] = test: Anticancer activity against human SW48 cells assessed as cell doubling measured for 72 hrs by DAPI staining based analysis; assay type: functional
A673 = test: Anticancer activity against human A673 cells assessed as cell doubling measured for 72 hrs by DAPI staining based analysis; assay type: functional
[13] = Anticancer activity against human SKO-007 cells assessed as cell growth inhibition measured after 72 hrs by DAPI staining based analysis; assay type: functional
CAL-62 [14] = test: Anticancer activity against human CAL-62 cells assessed as cell growth inhibition measured after 72 hrs by DAPI staining based analysis; assay type: functional
Summary of the method: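 Cells were seeded, and DNA content at 24 h after seeding (T0) was read by imaging of fixed, DAPI-stained cells. Cells were then exposed to a range of drug concentrations for a further 72 h (T72) and DNA content was read again. T72 values were normalized to T0, and GI50 was taken from curve fits as the concentration giving 50% growth inhibition relative to T0 and Ymax.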

A-375 [15] = test: Anticancer activity against human A-375 cells assessed as cell growth inhibition measured after 72 hrs by DAPI staining based analysis; assay type: functional; summary of the method: as §1
COLO 320DM = test: Anticancer activity against human COLO 320DM cells assessed as cell doubling measured for 72 hrs by DAPI staining based analysis; assay type: functional
NCI-H460 = test: Antitumor activity against human NCI-H460 cells in xenograft model assessed as tumor growth delay at 125 mg/kg relative to control; assay type: functional
HMCB cell line = test: Anticancer activity against human HMCB cells assessed as cell growth inhibition measured after 72 hrs by DAPI staining based analysis; assay type: functional
NCI-H187 = test: Anticancer activity against human NCI-H187 cells assessed as cell doubling measured for 72 hrs by DAPI staining based analysis; assay type: functional
J82 = test: Anticancer activity against human J82 cells assessed as cell growth inhibition measured after 72 hrs by DAPI staining based analysis; assay type: functional
SCC-25 = test: Anticancer activity against human SCC-25 cells assessed as cell growth inhibition measured after 72 hrs by DAPI staining based analysis; assay type: functional
KM12 = test: Anticancer activity against human KM12 cells assessed as cell growth inhibition measured after 72 hrs by DAPI staining based analysis; assay type: functional

Ki [3]: 12 nM | GI50 (RPMI-8226): 27 nM | GI50 (SW48 [9]): 25 nM | GI50 (HT-1080): 24 nM | GI50 (A-375 [15]): 26 nM
SMILES: CC(C)Oc1ccc(C(=O)N[C@H](CNC(=O)CN(C)C)Cc2ccc(-c3cn4cccc([C@H](C)O)c4n3)cc2)cc1Cl [GSK-923295A]
Activity [1]: 50% | Activity (A101D): 1.36 | Activity (A549): 73% | Activity (CAL-62 [2]): 3.31 | Activity (HT-29 [4]): 6% | Activity (HT-3): 1.95 | Activity (MX1): 26% | GI50 [5]: 63 nM | Activity (HepG2): 2.45 | Time [6]: 12.5 days | GI50 (YAPC): 59 nM | GI50 (647-V): 72 nM | Activity [7]: 2.48 | Activity (SW-403): 1.12 | Time (NCI-H1299): 16.8 days | Activity (RXF 393): 1.2 | Activity (DB): 2.76 | Activity (HOP-62): 1.82 | Activity (IGROV-1): 2.69 | Activity (LNCaP): 1.4 | Activity (HCT-116): 4.11 | Activity (HT-29 [8]): 4.33 | Time [10]: 26.3 days | Activity (A-375 [11]): 3.04 | GI50 (SCC-15): 63 nM | Activity (G-402): 1.76 | Activity (SW48 [12]): 2.44 | Activity (A673): 2 | GI50 [13]: 60 nM | GI50 (CAL-62 [14]): 30 nM | Activity (COLO 320DM): 3.85 | Activity (NCI-H460): 210% | GI50 (HMCB cell line): 25 nM | Activity (NCI-H187): 2.08 | GI50 (J82): 114 nM | GI50 (SCC-25): 23 nM | GI50 (KM12): 56 nM
